DNMT1 inh – DNMT1 (human) enzyme inhibition; inhibition (reported as % activation of signal), % at 10 µM; P26358; AID 588458; DNMT1 molecular beacon, Hinp1I cleavage, fluorescence; hit rate 0.83% among 360,000; in the data active means inhibition above about 50%
Scp1 inh – inhibitors of human Scp-1 phosphatase; inhibition, % at 20 µM; Recombinant Scp1, phosphopeptide, malachite green phosphate absorbance; AID 493091; hit rate 0.88% among 340,000;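 active means inhibition above about 50% at 20 µM, limit read from the data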;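 further: plate controls were DMSO wells with enzyme for no effect and wells lacking enzyme for full effect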
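Test system: SCP-1 phosphatase catalytic domain, residues 76-261 | Compound dosing: One concentration, 20 µM, with 1.0% DMSO | Schedule: 45 min room-temperature reaction, 5 min colour, 30 min stabiliser | Detection: Absorbance at 630 nm | Read-out basis: % inhibition of SCP-1 phosphate liberation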
LMPTP inh – LMPTP (human) inhibition. P24666. recombinant LMPTP-A, OMFP fluorogenic substrate, fluorescence intensity. inhibition, % at 20 µM. hit rate 0.22% among 360,000;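 active means compounds that cut the enzyme signal by at least half of the control window in the single-dose screen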;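 further: plate controls were DMSO wells with enzyme plus substrate for no effect and substrate without enzyme for full effect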
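test system = LMPTP-A | amount = 0.625 nM LMPTP-A final | reagent = fluorogenic phosphatase substrate OMFP at 400 µM final | incubation = 50 min at room temperature | benchmarks = no-enzyme low control, uninhibited high control | medium = Bis-Tris pH 6.0, DTT, detergent | signal = fluorescence intensity of OMFP turnover product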
SUMO1 PPI mod – alters human SUMO1 binding to SIM partners. SUMO1 binding to a labelled peptide, TR-FRET, 1 h. inhibition, % at 20 µM. hit rate 0.33% among 360,000. P63165; in the data active means inhibition above about 37%
Target sequence (P63165 whole entry, looked up): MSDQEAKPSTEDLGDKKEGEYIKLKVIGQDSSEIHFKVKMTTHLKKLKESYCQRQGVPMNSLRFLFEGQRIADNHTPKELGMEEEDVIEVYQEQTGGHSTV
STEP inh – STEP (human) phosphatase inhibition. P54829. recombinant STEP, OMFP fluorogenic substrate, fluorescence. inhibition, % at 20 µM. hit rate 0.25% among 360,000;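 active means inhibition at 20 µM, scaled per plate between control wells, above about 37%, limit read from the data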;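 further: 0% = DMSO with enzyme and substrate and 100% = substrate only without enzyme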
Target sequence (P54829 whole entry, looked up): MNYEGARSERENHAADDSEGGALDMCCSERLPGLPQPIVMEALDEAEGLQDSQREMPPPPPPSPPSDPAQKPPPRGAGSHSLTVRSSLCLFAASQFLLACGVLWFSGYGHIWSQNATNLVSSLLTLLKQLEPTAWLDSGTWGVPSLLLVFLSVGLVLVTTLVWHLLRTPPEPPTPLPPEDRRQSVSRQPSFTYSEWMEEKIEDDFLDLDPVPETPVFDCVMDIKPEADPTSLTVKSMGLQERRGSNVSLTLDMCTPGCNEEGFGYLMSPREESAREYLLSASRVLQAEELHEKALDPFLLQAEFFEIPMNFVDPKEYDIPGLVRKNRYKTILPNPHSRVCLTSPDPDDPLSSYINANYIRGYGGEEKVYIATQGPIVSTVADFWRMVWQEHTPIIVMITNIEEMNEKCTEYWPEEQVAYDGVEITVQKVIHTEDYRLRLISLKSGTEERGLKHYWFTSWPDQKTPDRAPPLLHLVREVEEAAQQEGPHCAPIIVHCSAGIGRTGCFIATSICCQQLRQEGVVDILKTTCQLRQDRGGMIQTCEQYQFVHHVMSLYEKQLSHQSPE
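System: STEP phosphatase, cell-free reaction; Buffer or medium: Bis-Tris pH 6.0 buffer with DTT, detergent; Incubation: 20 min at room temperature, dark; Measured by: fluorescence, 480/540 nm.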
CFTR F508del cor – correctors of CFTR F508del function in bronchial epithelial cells; CFBE cells, YFP halide quenching; stimulated with forskolin plus potentiator P3; % fluorescence drop versus neutral controls; activity (quench increase), % at 7.58 µM; hit rate 0.36% among 350,000; AID 720511;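 active means mean added fluorescence quench of at least 8% versus neutral control, with both replicates also reaching 8%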;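 further: cells transiently co-express mutant CFTR-F508del with the halide-sensitive YFP; corrector assay measuring rescue of mutant channel to the surface after 24 h compound exposure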
* = called active by the depositor; ! = not active in a repeat. Shown are actives, neighbours in structure and some others; about 1.6% of the full set was active somewhere.

What do the screens show for `CN1/C(=C/C=C(C#N)C#N)C=Cc2ccccc21`?
DNMT1 inh: -1; Scp1 inh: -16; LMPTP inh: 16; SUMO1 PPI mod: 57*; STEP inh: 0; CFTR F508del cor: 3

Results for C/C=C/C=C\C(=O)Nc1cccc(C2=NOC3(C2)C[C@H](C(N)=O)N(C(=O)CC#N)C3)c1 (stereo partly specified) ?
DNMT1 inh: -2; Scp1 inh: 67*; LMPTP inh: 3; SUMO1 PPI mod: 71*; STEP inh: 0; CFTR F508del cor: 0

How did O=C(Nc1ccc2oc(-c3cccnc3)nc2c1)c1ccco1 do in these assays?
DNMT1 inh: -2; Scp1 inh: 16; LMPTP inh: 11; SUMO1 PPI mod: 13; STEP inh: -3

How did O=C(Nc1sc2c(c1C(=O)O)CCCCC2)c1ccccc1 do in these assays?
DNMT1 inh: -2; Scp1 inh: -5; LMPTP inh: -1; SUMO1 PPI mod: 2; STEP inh: 4; CFTR F508del cor: -5

How did S=C(NCCN1CCOCC1)Nc1ccc(Cl)cc1Cl do in these assays?
DNMT1 inh: 3; Scp1 inh: -7; LMPTP inh: -3; SUMO1 PPI mod: 2; STEP inh: 1

What do the screens show for `CC(=O)N1CCN(C(=O)c2cccc(S(=O)(=O)N3c4ccccc4CC3C)c2)CC1` (stereo unspecified)?
DNMT1 inh: -4; Scp1 inh: 2; LMPTP inh: 3; SUMO1 PPI mod: -5; STEP inh: 0; CFTR F508del cor: 2

Results for CC[N+](CC)(CC)CCOc1cccc(OCC[N+](CC)(CC)CC)c1OCC[N+](CC)(CC)CC ?
DNMT1 inh: -2; Scp1 inh: 96*; LMPTP inh: -6; SUMO1 PPI mod: -13; STEP inh: 0

What do the screens show for `O=C(Nc1cccc(-c2nc3ncccc3o2)c1)c1sc2ccccc2c1Cl`?
DNMT1 inh: 42; Scp1 inh: 2; LMPTP inh: 50*; SUMO1 PPI mod: 1; STEP inh: 10

Results for Cc1c2ccncc2cc2c1[nH]c1ccccc12 ?
DNMT1 inh: 30; Scp1 inh: -8; LMPTP inh: 55*; SUMO1 PPI mod: -20; STEP inh: 3; CFTR F508del cor: 12*

How did O=C(Nc1ccc2oc(-c3cccnc3)nc2c1)c1ccc(Br)o1 do in these assays?
DNMT1 inh: -11; Scp1 inh: 37; LMPTP inh: -3; SUMO1 PPI mod: 38*; STEP inh: 4

Results for Cc1ccc(OCCC(=O)NNC(=O)c2ccc(Br)cc2)cc1 ?
DNMT1 inh: 1; Scp1 inh: -3; LMPTP inh: -2; SUMO1 PPI mod: 7; STEP inh: -4; CFTR F508del cor: 8.6*

How did CCN(CC)S(=O)(=O)c1ccc(C(=O)NN(C)C2=NS(=O)(=O)c3ccccc32)cc1 do in these assays?
DNMT1 inh: -4; Scp1 inh: 6; LMPTP inh: -1; SUMO1 PPI mod: 0; STEP inh: 0; CFTR F508del cor: -2

How did CCOC(=O)c1c(NC(=O)c2ccco2)n(C2CCCCC2)c2nc3ccccc3nc12 do in these assays?
DNMT1 inh: 39; Scp1 inh: -3; LMPTP inh: 6; SUMO1 PPI mod: 40*; STEP inh: 1

How did COc1ccc2c3c([nH]c2c1)[C@H](CO)N(Cc1ccccc1)CC31CN(C(=O)c2cccnc2)C1 do in these assays?
CFTR F508del cor: 2

How did COc1ccc(S(=O)(=O)N2CC[C@H]3[C@H](CO)Nc4ccc(-c5cccc(C#N)c5)cc4[C@H]32)cc1 do in these assays?
CFTR F508del cor: 2

Results for COc1ccc(Cc2nnc(NC(=O)c3ccc(F)cc3)s2)cc1OC ?
DNMT1 inh: -3; Scp1 inh: -3; LMPTP inh: -1; SUMO1 PPI mod: 5; STEP inh: 0; CFTR F508del cor: 8.6*

How did COc1ccc2c3c([nH]c2c1)[C@@H](CO)N(C(=O)Nc1ccc(F)cc1)CC31CN(Cc2ccccc2OC)C1 do in these assays?
CFTR F508del cor: 0

What do the screens show for `NC(CSC(c1ccccc1)(c1ccccc1)c1ccc2c(c1)OCO2)C(=O)O` (stereo unspecified)?
DNMT1 inh: 51*; LMPTP inh: 2; SUMO1 PPI mod: 5; STEP inh: 4; CFTR F508del cor: -3

How did CCc1ccc(/C=C2/SC(=S)N(CCC(=O)Nc3ccc(C(=O)O)cc3)C2=O)cc1 do in these assays?
DNMT1 inh: 11; LMPTP inh: 62*; SUMO1 PPI mod: 85*; STEP inh: 26; CFTR F508del cor: 2

What do the screens show for `Cc1ccnc(NC(=O)CCC(=O)N(CC(=O)NCCc2ccccc2)c2ccc(F)cc2)c1`?
DNMT1 inh: 2; Scp1 inh: -3; LMPTP inh: 1; SUMO1 PPI mod: 5; STEP inh: 3; CFTR F508del cor: 0

How did COCCOC(=O)c1[nH]c2c(c1C)C(=O)CC(c1cccs1)C2 (stereo unspecified) do in these assays?
DNMT1 inh: 1; Scp1 inh: -4; LMPTP inh: 3; SUMO1 PPI mod: 2; STEP inh: -1; CFTR F508del cor: 13*

How did COc1ccc(S(=O)(=O)N(C)C[C@@H]2Oc3ccc(NC(=O)c4ccncc4)cc3C(=O)N([C@@H](C)CO)C[C@H]2C)cc1 do in these assays?
CFTR F508del cor: -4

How did CC(=O)N1Cc2cc(C(=O)NCC(F)(F)F)nc(-c3cccc(-c4cccnc4)c3)c2[C@@H]1CCO do in these assays?
LMPTP inh: -2; SUMO1 PPI mod: 0; CFTR F508del cor: 8.9*!

Results for Cc1noc(C)c1S(=O)(=O)N(C)C[C@H]1OCCCC[C@H](C)Oc2ccc(N(C)C)cc2C(=O)N([C@H](C)CO)C[C@@H]1C ?
CFTR F508del cor: -1

What do the screens show for `COc1cc(N=c2ssnc2Cl)cc(OC)c1`?
DNMT1 inh: -5; Scp1 inh: -5; LMPTP inh: 40; SUMO1 PPI mod: -2; STEP inh: 6

How did O=[N+]([O-])c1ccc(N=Nc2c(Cl)cc(O)cc2Cl)cc1 do in these assays?
DNMT1 inh: -2; Scp1 inh: -15; LMPTP inh: 3; SUMO1 PPI mod: -38; STEP inh: -2; CFTR F508del cor: 10*
